Results taken from ChEMBL document CHEMBL5053485, “Targeting Acute Myelogenous Leukemia Using Potent Human Dihydroorotate Dehydrogenase Inhibitors Based on the 2-Hydroxypyrazolo[1,5-a]pyridine Scaffold: SAR of the Biphenyl Moiety” (J Med Chem, 2021).
One block for each compound: values may come before it. Activity calls are given as the source filed them. No cut-off for these calls is given here.

Assays:
Jurkat = test: Cytotoxicity against human Jurkat cells assessed as concentration required to induce more than 30% cytotoxicity incubated for 3 days by CSFE dye based assay; type: cell-based; settings: 72 h, time 3 day
THP-1 [1] = test: Induction of cell differentiation in human THP-1 cells assessed as CD14 expression at 0.1 uM after 3 days by flow cytometric analysis; type: functional, cell-based; settings: time 3.0 day
THP-1 [2] = test: Induction of apoptosis in human THP-1 cells at 0.1 uM after 3 days by Annexin-V-FITC staining based flow cytometry relative to control; type: functional, cell-based; settings: time 3.0 day
How it was run: (§1)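 After 3 days, annexin V-FITC was read by flow cytometry. Significance versus DMSO used two-tailed paired t tests (P < 0.05). The assay was also run with 100 μM uridine.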

THP-1 [3] = test: Induction of cell differentiation in human THP-1 cells assessed as CD14 expression at 1 uM after 3 days by flow cytometric analysis; type: functional, cell-based; settings: time 3.0 day
THP-1 [4] = test: Induction of apoptosis in human THP-1 cells at 1 uM after 3 days by Annexin-V-FITC staining based flow cytometry relative to control; type: functional, cell-based; settings: time 3.0 day; how it was run: as §1
[5] = n-Octanol/PBS partition coefficient, logD of the compound at pH 7.4 incubated for 20 mins by shake flask method; type: physicochemical
[6] = Protein binding in human serum at 50 uM after 1 hr by RP-UHPLC method; type: ADME, cell-free; settings: read-out: PB (converted)
[7] = Metabolic stability in Sprague-Dawley rat liver microsomes assessed as parent compound remaining after 30 mins; type: ADME, Microsome; settings: 0.5 h
How it was run: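 The regenerating system contained MgCl₂, NADP⁺, Glu6P and G6PDH. Controls were heat-inactivated microsomes and no regenerating system. Samples taken at 0–120 min were quenched in cold acetonitrile and analysed by HPLC–HRMS.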

[8] = Solubility of compound in PBS at pH 7.4 after 24 hrs by UHPLC analysis; type: physicochemical

Structure (SMILES): O=C(Nc1c(F)c(F)c(-c2cccc(OC(F)(F)F)c2)c(F)c1F)c1c(O)nn2ccccc12
Activity (Jurkat): > 100 µM | Activity (THP-1 [1]): Active | Activity (THP-1 [2]): Active

Structure (SMILES): O=C(Nc1c(F)c(F)c(-c2ccnc(C(F)(F)F)c2)c(F)c1F)c1c(O)nn2ccccc12
Activity (THP-1 [3]): inactive | Activity (THP-1 [4]): inactive

logD at 20 min [5]: 2.09
Structure (SMILES): O=C(Nc1c(F)c(F)c(-c2cccc(F)c2)c(F)c1F)c1c(O)nn2ccccc12
Activity (THP-1 [1]): Active | Activity (THP-1 [2]): Active

fraction unbound at 1 h, 50 µM [6]: < 0.01
Structure (SMILES): COc1cccc(-c2cc(F)c(Nc3ncccc3C(=O)O)c(F)c2)c1 [ASLAN-003]

Structure (SMILES): O=C(Nc1c(F)c(F)c(-c2cccc(O)c2)c(F)c1F)c1c(O)nn2ccccc12
Activity (THP-1 [3]): inactive | Activity (THP-1 [4]): inactive

Stability [7]: Unstable
Structure (SMILES): CCCOc1cccc(-c2c(F)c(F)c(NC(=O)c3c(O)nn4ccccc34)c(F)c2F)c1
Activity (Jurkat): > 100 µM | Activity (THP-1 [1]): Active | Activity (THP-1 [2]): Active

solubility at 24 h [8]: < 6 µM
Structure (SMILES): O=C(Nc1c(F)c(F)c(-c2ccccc2)c(F)c1F)c1c(O)nn2c(Cl)cccc12

Structure (SMILES): O=C(Nc1c(F)c(F)c(-c2cccc(C(F)(F)F)c2)c(F)c1F)c1c(O)nn2ccccc12
Activity (Jurkat): > 100 µM | Activity (THP-1 [1]): Active | Activity (THP-1 [2]): Active

Structure (SMILES): O=C(Nc1c(F)c(F)c(-c2cccnc2)c(F)c1F)c1c(O)nn2ccccc12
Activity (THP-1 [3]): inactive | Activity (THP-1 [4]): inactive

logD at 20 min [5]: 2.7 | solubility at 24 h [8]: < 1 µM | fraction unbound at 1 h, 50 µM [6]: 0.099
Structure (SMILES): CCn1c(CO)nn(-c2cc(O[C@@H](C)C(F)(F)F)c(C(=O)Nc3c(F)cccc3Cl)cc2F)c1=O

solubility at 24 h [8]: < 6 µM
Structure (SMILES): O=C(Nc1c(F)c(F)c(-c2ccccc2)c(F)c1F)c1c(O)nn2c1CCCC2

Structure (SMILES): O=C(Nc1c(F)c(F)c(N2CCOCC2)c(F)c1F)c1c(O)nn2ccccc12
Activity (THP-1 [3]): inactive | Activity (THP-1 [4]): inactive

Structure (SMILES): COc1cccc(-c2c(F)c(F)c(NC(=O)c3c(O)nn4ccccc34)c(F)c2F)c1
Activity (THP-1 [1]): Active | Activity (THP-1 [2]): Active

logD at 20 min [5]: 1.83
Structure (SMILES): Cc1c(-c2ccc(-c3ccccc3F)cc2)nc2ccc(F)cc2c1C(=O)O [BREQUINAR]
